In ChEMBL document CHEMBL1140161, “Structure-activity relationships in 1,4-benzodioxan-related compounds. 9. From 1,4-benzodioxane to 1,4-dioxane ring as a promising template of novel alpha1D-adrenoreceptor antagonists, 5-HT1A full agonists, and cytotoxic agents” (J Med Chem, 2008):

Columns and labels:
[1] = molecular target: T1, 5-hydroxytryptamine receptor 1A (Homo sapiens, UniProt P08908); assay: Displacement of [3H]8-OH-DPAT from human cloned 5HT1A receptor expressed in human HeLa cells; type: cell-based
T1 sequence (P08908 whole entry): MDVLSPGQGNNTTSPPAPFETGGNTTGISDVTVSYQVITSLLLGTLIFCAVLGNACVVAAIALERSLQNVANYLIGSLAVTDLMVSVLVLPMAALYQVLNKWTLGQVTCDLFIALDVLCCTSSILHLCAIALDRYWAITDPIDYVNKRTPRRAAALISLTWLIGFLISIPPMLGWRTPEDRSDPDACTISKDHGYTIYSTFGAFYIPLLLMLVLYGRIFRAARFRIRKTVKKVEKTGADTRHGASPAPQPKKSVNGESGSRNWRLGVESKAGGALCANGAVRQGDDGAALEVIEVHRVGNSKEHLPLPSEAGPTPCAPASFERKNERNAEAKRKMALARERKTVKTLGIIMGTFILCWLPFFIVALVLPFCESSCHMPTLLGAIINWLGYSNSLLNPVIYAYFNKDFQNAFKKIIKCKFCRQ

[2] = molecular target: T2, Alpha-1A adrenergic receptor (Homo sapiens, UniProt P35348); assay: Displacement of [3H]prazosin from human cloned alpha1A adrenoceptor expressed in CHO cells; type: cell-based
T2 sequence (P35348 whole entry): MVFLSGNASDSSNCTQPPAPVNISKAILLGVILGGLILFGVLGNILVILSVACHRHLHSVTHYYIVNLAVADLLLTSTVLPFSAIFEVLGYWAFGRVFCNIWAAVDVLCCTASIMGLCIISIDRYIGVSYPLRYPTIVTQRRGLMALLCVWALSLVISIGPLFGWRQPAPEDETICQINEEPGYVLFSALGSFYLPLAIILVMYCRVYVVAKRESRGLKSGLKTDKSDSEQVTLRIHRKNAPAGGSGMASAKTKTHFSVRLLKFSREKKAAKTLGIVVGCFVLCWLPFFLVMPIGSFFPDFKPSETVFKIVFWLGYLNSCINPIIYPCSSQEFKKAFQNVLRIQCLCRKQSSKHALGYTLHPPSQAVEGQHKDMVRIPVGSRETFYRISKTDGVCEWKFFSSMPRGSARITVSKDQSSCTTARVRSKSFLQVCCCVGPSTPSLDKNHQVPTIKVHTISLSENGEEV
How it was run: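 [3H]prazosin binding to cloned human α1-adrenoceptor subtypes expressed in CHO cell membranes. Affinity reported as pKi for each subtype.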

[3] = molecular target: T3, 5-hydroxytryptamine receptor 1A (Homo sapiens) (UniProt P08908); assay: Agonist activity at human cloned 5HT1A receptor expressed in HeLa cell membrane assessed as stimulation of [35S]GTPgammaS binding relative to 5-hydroxytryptamine; type: functional, cell membranes
T3 sequence (whole entry): T1 sequence (P08908 whole entry)
How it was run: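 Activation measured as [35S]GTPγS binding in membranes from HeLa cells expressing cloned human 5-HT1A receptor. pD2 is the negative log of agonist concentration giving 50% of maximal stimulation, from two to three experiments agreeing within 20%. Efficacy is given relative to 5-HT.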

[4] = molecular target: T3, 5-hydroxytryptamine receptor 1A (Homo sapiens); assay: Agonist activity at human cloned 5HT1A receptor expressed in human HeLa cell membrane assessed as stimulation of [35S]GTPgammaS binding; type: functional, cell membranes
How it was run: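 Membranes from HeLa cells expressing cloned human 5-HT1A receptor; agonist-stimulated [35S]GTPγS binding measured. pD2 is the negative log of the agonist concentration giving 50% of maximal [35S]GTPγS binding stimulation; values from two to three experiments.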

PC-3 = assay: Induction of apoptosis in human PC3 cells assessed as translocation of phosphatidylserine at 50 uM after 48 hrs by annexin V-FITC staining and cytofluorimetric analysis; type: functional
How it was run: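 PC-3 prostate cancer cells exposed to compound for 48 h, then stained with annexin V-FITC to detect externalized phosphatidylserine. Read-out by flow cytometry as mean fluorescence intensity (MFI), against untreated and vehicle-treated cells.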

| Structure (SMILES) | Ki [1] | Ki [2] | %max [3] | pD2 [4] | Flu intensity (PC-3) |
| --- | --- | --- | --- | --- | --- |
| c1ccc(OCCNC[C@@H]2COC[C@@H](c3ccccc3)O2)cc1 (relative stereo) | 52.5 nM | 407 nM | – | – | – |
| COc1cccc(OC)c1OCCNC[C@@H]1COC[C@@H](c2ccccc2)O1 (relative stereo) | 417 nM | > 1000 nM | – | – | – |
| COc1ccccc1OCCNC[C@@H]1COC[C@@H](c2ccccc2)O1 (relative stereo) | 6.03 nM | 87.1 nM | – | – | – |
| COc1ccccc1OCCNC[C@@H]1COCC(c2ccccc2)(c2ccccc2)O1 | 0.661 nM | 27.5 nM | 81.5 | 9.4 | – |
| c1ccc(OCCNC[C@@H]2CO[C@H](c3ccccc3)CO2)cc1 (relative stereo) | 25.7 nM | > 1000 nM | – | – | – |
| COc1cccc(OC)c1OCCNC[C@@H]1COC[C@H](c2ccccc2)O1 (relative stereo) | > 1000 nM | 468 nM | – | – | – |
| c1ccc(OCCNC[C@@H]2COCC(c3ccccc3)(c3ccccc3)O2)cc1 | 0.589 nM | 170 nM | 77.1 | 9.11 | 76.98 |
| COc1ccccc1OCCNC[C@@H]1CO[C@H](c2ccccc2)CO1 (relative stereo) | 3.47 nM | 437 nM | 85.5 | 7.88 | – |
| COc1ccccc1OCCNC[C@@H]1CO[C@@H](c2ccccc2)CO1 (relative stereo) | 38.9 nM | 158 nM | – | – | – |
| COc1ccccc1OCCNC[C@@H]1COC(c2ccccc2)(c2ccccc2)CO1 | 7.59 nM | 74.1 nM | – | – | – |
| COc1cccc(OC)c1OCCNC[C@@H]1COCC(c2ccccc2)(c2ccccc2)O1 | 1.41 nM | 339 nM | 106 | 8.28 | – |
| COc1ccccc1OCCNC[C@@H]1COC[C@H](c2ccccc2)O1 (relative stereo) | 4.17 nM | 200 nM | 78.1 | – | – |
| c1ccc(OCCNC[C@@H]2COC[C@H](c3ccccc3)O2)cc1 (relative stereo) | 53.7 nM | > 1000 nM | – | – | – |
| COc1cccc(OC)c1OCCNC[C@@H]1CO[C@@H](c2ccccc2)CO1 (relative stereo) | 234 nM | 513 nM | – | – | – |
| COc1cccc(OC)c1OCCNC[C@@H]1CO[C@H](c2ccccc2)CO1 (relative stereo) | 257 nM | > 1000 nM | – | – | – |
| COc1cccc(OC)c1OCCNC[C@@H]1COC(c2ccccc2)(c2ccccc2)CO1 | 229 nM | 89.1 nM | – | – | – |
| c1ccc(OCCNC[C@@H]2CO[C@@H](c3ccccc3)CO2)cc1 (relative stereo) | 148 nM | 537 nM | – | – | – |
| c1ccc(OCCNC[C@@H]2COC(c3ccccc3)(c3ccccc3)CO2)cc1 | 37.2 nM | 224 nM | – | – | – |
